The text below walks through data of the RNAGym collection of RNA variant scans (doi:10.1126/science.aae0568).

Sequences and labels used below:
B1: tRNA (parent)
chain: GUUCCGUUGGCGUAAUGGUAACGCGUCUCCCUCCUAAGGAGAAGACUGCGGGUUCGAGUCCCGUACGGAACG

Fewer inactive variants are shown than the library holds. Where only a bound is given, the exact number is not on record here.

The variants in the data set derive from B1. The experiment in a line: yeast fitness relative to wild type (ratio to wild type); higher = fitter; tRNA-Arg(CCU), competitive growth, 37 C, YPD. An outline of the steps: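 Genotype frequency changes were the basis for Darwinian fitness relative to wild type. The frequencies came from 100-nucleotide paired-end sequencing of gene amplicons from the start population and each end population of pooled yeast strains with tRNA-Arg(CCU) gene variants at the native locus. Competition ran in YPD at 37°C for 24 hours in six replicates, genotypes needed ≥ 100 starting reads, and estimates < 0.5 were set to 0.5.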
Turning to C30A G48C, the yeast fitness worked out at 0.797.

With C33U G48A C60U U64G A65U A69C, the yeast fitness amounted to 0.571.

As to U7A A20G C29A, the yeast fitness was 0.544. For the variant A14U G23U, the yeast fitness was determined as 0.59. Then A36U C61G A65C, with no more than 0.5; and C11A C24U C34A A37U, with no more than 0.5; and C4U C5G G41A A70G, with no more than 0.5. Then C4G G23A C55A C61A, with 0.667; and A21C C34A G38A A45U, with 0.546. To G10C A15G G18A U35A G44A belongs no more than 0.5; to U7G G44C, 0.666. With A14G C30U C46U G50A A69G, the yeast fitness is 0.704. Then A37C A42C C66A, with 0.547; and C30G C55G U59A U64G, with no more than 0.5; and C5G A20U C62G, with no more than 0.5.

Regarding C5G A42U A57U U59A A69C, the yeast fitness is no more than 0.5. For the variant A15C G63C, the yeast fitness turned out to be 0.616. Then C5A G9C G38C G63C C66U, with no more than 0.5; and U8C C60A, with 0.737.

As to U2G A57U, the yeast fitness turned out to be 0.66.

With A20U A37U, the yeast fitness amounted to 0.811. To U2C G25A A42U A65C G67U belongs 0.578; to G9C C30A C46A G48C A70C, no more than 0.5. To C11A C30U C33G A40G belongs no more than 0.5. To U2A U3G C34U belongs no more than 0.5.

U3A A21C C24G G56A: the yeast fitness is no more than 0.5.

As for C34U U35G G38A C62U A65C G67A, the yeast fitness is no more than 0.5. To A57G G58C belongs 1.03; to A37U A65G C66A, no more than 0.5; to A14C A20C C34A A42U, no more than 0.5. Then U32C A40C, with 0.986; and C4U U13C A14G, with 0.587; and A20U C22U C33A C66A, with no more than 0.5.

For the variant U16G A21U A40C G58C A65C C66G, the yeast fitness is 0.515.

G17A U26G C29G C62U A70G: the yeast fitness was no more than 0.5. For C5G U7G C33A, the yeast fitness is 0.519. As for U3C G6C G38C C46A, the yeast fitness was no more than 0.5. Take U13C G18A C46G U47A C49U C55G A57C: the yeast fitness was no more than 0.5.

U13A G41A G67A: the yeast fitness is 0.546. Then A20G C49A A65G, with 0.619; and U3A C31U A70U, with 0.688. With G12A A20C, the yeast fitness turned out to be 0.875. For the variant G18A C62G G68U, the yeast fitness is no more than 0.5.

With C5A C31G, the yeast fitness was found to be 0.889.

On to U19G U28G A36U C46U C61U, for which the yeast fitness was no more than 0.5. Then U16C A42C A65U, with 0.585. Then U3G U8C C61G G63C, with no more than 0.5. Then U3A A36G A42U, with 0.619. On to C5U C11A A43U C66U, for which the yeast fitness is 0.621. To U3G C11U belongs 0.748; to C27U C46U G48A G68A, 0.635; to C22U A43U, 0.788. Then C22G C33A A36C A43G C55G, with 0.595; and A37U A45U G68U, with no more than 0.5; and A14C C27U C55G A70U, with 0.613.

Turning to C22A C30U U35C, the yeast fitness was no more than 0.5. To A37U A40U belongs 0.72; to U19G U47A, 0.771; to C4U C11A G39A G51A G67C, no more than 0.5. Consider U19C A37U C66G, for which the yeast fitness was no more than 0.5. To A45U G56A A69C belongs 0.766; to G17A C34A C49U G52U, no more than 0.5.

In the case of A40U U54C, the yeast fitness came to 0.802. As to C22U C31G G67C, the yeast fitness came to 0.653. Then C4A U13C U28A C34G, with no more than 0.5; and U2A C66G, with 0.715; and C24U C61G G63C, with 0.537.

In the case of C5A C11G A45C, the yeast fitness was no more than 0.5. As to C5A G41C, the yeast fitness turned out to be 0.779. To C31U C34G C62U A70G belongs no more than 0.5; to C24U C31A U54C A57U, 0.547. On to G18A A20U C22U U28A C33U G44C, for which the yeast fitness stood at 0.524.

Consider G12C C31U G68C, for which the yeast fitness was 0.505. In the case of C11U U13A G48A, the yeast fitness worked out at 0.59. With U2C A57U C62U, the yeast fitness came out at 0.549. With A20C C22A A36C A69U, the yeast fitness was no more than 0.5. For the variant G18U A45U U59C, the yeast fitness worked out at 0.542. Then C11A C34A G52C, with 0.541; and C4U G6C U7A, with no more than 0.5.

For the variant A14G A15U G25C U54A, the yeast fitness was no more than 0.5. Consider C22A G51C C66U, for which the yeast fitness is no more than 0.5. As to C11A A20C A21G U47C G56C U64C G68C, the yeast fitness was no more than 0.5. Then U8A A45G C61G C62U, with no more than 0.5; and C11G C29U U35C C66A, with no more than 0.5. Then C33U U47A G63A, with no more than 0.5; and U2C G58A G68C, with 0.645; and C4A G25C C34U A57C, with no more than 0.5. Then U2G G6A C27G U54C C62U, with no more than 0.5; and C34U A43G, with 0.789; and U2A G9A A70C, with 0.568. For C22G G44C U47C A70C, the yeast fitness was no more than 0.5. As to G56C, the yeast fitness turned out to be 0.663. Then G6C G10A A36U G51C A69C, with 0.624; and C29U G51C G67A, with no more than 0.5; and G9C G12C A14G A20C G67C, with no more than 0.5. For the variant A20U A37U C55U, the yeast fitness is no more than 0.5.

In the case of C4G C30A, the yeast fitness was found to be 0.679. Turning to U16A G56C A57U C60U, the yeast fitness was no more than 0.5.

Turning to C22G C30U A37G A43U G68U, the yeast fitness is no more than 0.5.

On to U35G A43U C46G U53C A69C, for which the yeast fitness is no more than 0.5. Then G12C U16C C31G, with no more than 0.5; and C4G C11G C55U C61A, with 0.567. Turning to C4U G48C C66U, the yeast fitness was 0.729. As for G10C C34A A57U, the yeast fitness was 0.577. For C4A C5G A20G U54A C62U, the yeast fitness is no more than 0.5. Turning to C29G U32C A42C, the yeast fitness came to 0.54. Then G6C A43C G50A, with no more than 0.5; and C4G U7G A69U, with no more than 0.5; and U3A C31U A40C A70G, with no more than 0.5. Then G9A A14C A42G C49G U54C G63C A70U, with no more than 0.5; and G9C U16G U32C A37C, with no more than 0.5; and G9A A45U G48A G56A, with 0.701. In the case of C11U A20G U59A, the yeast fitness was 0.514. On to C5G C11A A40U U64C, for which the yeast fitness came to 0.536. In the case of A40U G50C, the yeast fitness turned out to be 0.726.

For C34A G56C, the yeast fitness is no more than 0.5. Then G10A C11A A14G A15G, with no more than 0.5.

Take U2C C66U: the yeast fitness was 0.968. As for C4G C22G A43U A57C U59C, the yeast fitness was no more than 0.5. Then C5G C24G C27G C60U, with 0.627; and U2C U13A C61U, with no more than 0.5; and A14G C29G C33U, with 0.55. To G18C U28G A36C G38C belongs no more than 0.5; to G12A A20U A42C, 0.692. To C30G C31G U32A C66U belongs 0.527; to G17C C22A C31G C55G G68A, 0.587; to G9A G68A A69C, 0.802. Regarding G44U A70C, the yeast fitness amounted to 0.813.

Regarding A40C G56A A70G, the yeast fitness was determined as 0.556. Then G51A C60U G68A, with no more than 0.5.

Consider C30U C31G C33U A37C A65C, for which the yeast fitness is no more than 0.5. Then C11G C34G A36G G48C, with no more than 0.5; and A20U C31G A69C, with no more than 0.5; and U28C A40G A45C A70U, with 0.911. For G12C U13C C22U A43C G68C, the yeast fitness is no more than 0.5. On to A20G A40G A57U A65G, for which the yeast fitness is no more than 0.5. To C27G C31G G63U belongs no more than 0.5; to U8A G48A, 0.666; to C29U C46A, 0.932.

Turning to G23A C49A G58A, the yeast fitness was no more than 0.5. U16A U19C: the yeast fitness came out at 1.03. Then C22G U28A A37C A42C C46A, with no more than 0.5; and G12C A40C, with 0.722.

As for U26C C61G C62G, the yeast fitness was no more than 0.5. To A40U G44C U64C belongs 0.944. To U32C G38C G50A A70G belongs no more than 0.5; to U19C G44C G58A A65G, 0.987; to C22A G48A, 0.826.

As to C4A A20U C34G C55G C60A, the yeast fitness is no more than 0.5. In the case of C5A A15G C31U, the yeast fitness worked out at 0.657. For A15C A21G C22U A43U A57U, the yeast fitness was no more than 0.5. For A42G A45G U47C G51C, the yeast fitness was no more than 0.5.

Take A15U U16C: the yeast fitness stood at 0.893. Turning to C29G G56C, the yeast fitness is no more than 0.5. To U3G U8C belongs 0.681; to C29G C31A C55U A70U, no more than 0.5; to G41C G67A, 0.89. Take A15G C29A A36G G39A: the yeast fitness was no more than 0.5.

Take U16A C30G A57U: the yeast fitness is no more than 0.5.

As to A14U A20C C22G C31G U47A, the yeast fitness was no more than 0.5.

On to C31U U35C U53C, for which the yeast fitness was no more than 0.5. Then G50A U53A A57G G58A A69C, with 0.657. To C5G C11G A14U A15U C61U G68C belongs no more than 0.5; to C4G U59C A69C, 0.778; to C4A C27U G39C, 0.632. Then U3G A14U C30U C55A, with no more than 0.5. For U2C C24A C33A C46U, the yeast fitness was no more than 0.5.
